Results from different studies.
SLC22A1: Solute carrier family 22 member 1 (SLC22A1, Homo sapiens, UniProt O15245)

Structure (SMILES)	tested on	test	system	setting	endpoint	result
CCCCOC(=O)N1CCN(C(=O)[C@H](CP(=O)(O)O)NC(=O)c2cc(N3CC[C@H](OC)C3)nc(-c3ccccc3)n2)CC1	–	–	human, plasma	subcutaneous, 8 mg, 24 h, single dose	concentration	0.4 ng/mL
C[C@@]12COCO[C@@H]1CC[C@]1(C)[C@@H]2CC[C@@H]2CN(Cc3ccc(F)cc3)[C@@H](C3=CCOC3=O)C[C@H]21	MRC5	cell growth or viability, ATP luminescence	–	25 µM, 72 h	cell death	-4.3%
COc1cc(OC)c2c(=O)cc(-c3ccccc3Br)oc2c1	HS27	cell growth or viability, MTT	–	24 h	CC50	> 200 µM
CN(C(=O)n1cnc(-c2ccc[n+]([O-])c2)c1)C1CCCCC1	SLC22A1	transporter uptake, inhibitor	CHO	1 µg/mL	inhibition	13%
Oc1c(-n2ccnn2)cnn1-c1cc(N2CCOCC2)ncn1	–	–	female monkey, plasma	oral, 1 mg/kg	bioavailability	61%
CC(C)CCN1C[C@H]2CC[C@@H]3[C@]4(C)COC(C)(C)O[C@@H]4CC[C@@]3(C)[C@@H]2C[C@@H]1C1=CCOC1=O	MRC5	cell growth or viability, ATP luminescence	–	25 µM, 72 h	cell death	11.7%
C=CCn1c(=O)c2cnc(Nc3ccc(N4CCN(C)CC4)cc3)nc2n1-c1cccc(C(C)(C)O)n1	–	–	human, plasma	oral, 175 mg, 8 h, single dose	concentration	213 nM
O=C(O)CSc1nnc(Br)n1-c1ccc(C2CC2)c2ccccc12	SLC22A1	transporter uptake, inhibitor	MDCK-II	3 µM, 5 min	inhibition	36%
COc1ccc(-c2cc(=O)c3c(OC)cc(OC)c(-c4c(OC)cc(OC)c5c(=O)cc(-c6ccc(OC)cc6)oc45)c3o2)cc1	HS27	cell growth or viability, MTT	–	24 h	CC50	> 200 µM
C[C@@]12COCO[C@@H]1CC[C@]1(C)[C@@H]2CC[C@@H]2CN(Cc3ccccc3)[C@@H](C3=CCOC3=O)C[C@H]21	MRC5	cell growth or viability, ATP luminescence	–	25 µM, 72 h	cell death	-1.2%
COc1cc(OC)c2c(=O)cc(-c3cccc(Br)c3)oc2c1	HS27	cell growth or viability, MTT	–	24 h	CC50	128 µM
COc1ccc(CN2C[C@H]3CC[C@@H]4[C@](C)(COC(C)=O)[C@H](OC(C)=O)CC[C@@]4(C)[C@@H]3C[C@@H]2C2=CCOC2=O)cc1	MRC5	cell growth or viability, ATP luminescence	–	25 µM, 72 h	cell death	56.4%
